Source: ChEMBL document CHEMBL1130092, “Discovery of potent nonpeptide vitronectin receptor (alpha v beta 3) antagonists” (J Med Chem, 1997)
Bridge positions count the residues as written; N and C are the ends. Peptide text beside a SMILES is read from it.

What was measured:
Integrin alpha-V/beta-3 = Integrin alpha-V/beta-3 (Homo sapiens, UniProt P05106+P06756); experiment: Affinity for vitronectin receptor, integrin alphaV-beta3; type: protein-complex assay
In short: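 Competitive radioligand binding to human αVβ3, displacing [3H]SK&F 107260; Ki values are means of two to three separate experiments.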

[1] = target: Integrin alpha-IIb/beta-3 (Homo sapiens, UniProt P05106+P08514); experiment: Affinity for platelet fibrinogen receptor, integrin alpha IIb/beta3
Sequence of Integrin alpha-IIb/beta-3 (P05106 27-788 limits assumed): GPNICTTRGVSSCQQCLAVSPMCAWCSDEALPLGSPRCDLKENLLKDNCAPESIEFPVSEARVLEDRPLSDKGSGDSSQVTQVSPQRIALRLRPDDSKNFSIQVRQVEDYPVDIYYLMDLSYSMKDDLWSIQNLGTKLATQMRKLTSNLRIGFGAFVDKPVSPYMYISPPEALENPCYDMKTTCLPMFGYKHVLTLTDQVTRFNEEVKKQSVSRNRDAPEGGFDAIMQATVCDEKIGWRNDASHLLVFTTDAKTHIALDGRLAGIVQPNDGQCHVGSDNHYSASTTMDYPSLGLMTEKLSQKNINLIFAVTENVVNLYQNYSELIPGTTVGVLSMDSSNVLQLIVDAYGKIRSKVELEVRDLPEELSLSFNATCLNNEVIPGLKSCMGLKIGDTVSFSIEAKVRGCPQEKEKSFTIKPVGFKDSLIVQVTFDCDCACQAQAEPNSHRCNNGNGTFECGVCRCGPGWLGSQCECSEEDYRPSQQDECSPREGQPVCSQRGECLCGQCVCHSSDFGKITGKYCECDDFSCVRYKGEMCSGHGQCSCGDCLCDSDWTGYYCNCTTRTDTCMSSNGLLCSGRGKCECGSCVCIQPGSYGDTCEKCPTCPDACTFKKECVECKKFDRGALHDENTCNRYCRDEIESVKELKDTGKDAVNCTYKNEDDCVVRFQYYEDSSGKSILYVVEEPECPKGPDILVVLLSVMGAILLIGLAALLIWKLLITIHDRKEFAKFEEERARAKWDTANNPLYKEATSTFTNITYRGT
Sequence of Integrin alpha-IIb/beta-3 (P08514 32-887 limits assumed): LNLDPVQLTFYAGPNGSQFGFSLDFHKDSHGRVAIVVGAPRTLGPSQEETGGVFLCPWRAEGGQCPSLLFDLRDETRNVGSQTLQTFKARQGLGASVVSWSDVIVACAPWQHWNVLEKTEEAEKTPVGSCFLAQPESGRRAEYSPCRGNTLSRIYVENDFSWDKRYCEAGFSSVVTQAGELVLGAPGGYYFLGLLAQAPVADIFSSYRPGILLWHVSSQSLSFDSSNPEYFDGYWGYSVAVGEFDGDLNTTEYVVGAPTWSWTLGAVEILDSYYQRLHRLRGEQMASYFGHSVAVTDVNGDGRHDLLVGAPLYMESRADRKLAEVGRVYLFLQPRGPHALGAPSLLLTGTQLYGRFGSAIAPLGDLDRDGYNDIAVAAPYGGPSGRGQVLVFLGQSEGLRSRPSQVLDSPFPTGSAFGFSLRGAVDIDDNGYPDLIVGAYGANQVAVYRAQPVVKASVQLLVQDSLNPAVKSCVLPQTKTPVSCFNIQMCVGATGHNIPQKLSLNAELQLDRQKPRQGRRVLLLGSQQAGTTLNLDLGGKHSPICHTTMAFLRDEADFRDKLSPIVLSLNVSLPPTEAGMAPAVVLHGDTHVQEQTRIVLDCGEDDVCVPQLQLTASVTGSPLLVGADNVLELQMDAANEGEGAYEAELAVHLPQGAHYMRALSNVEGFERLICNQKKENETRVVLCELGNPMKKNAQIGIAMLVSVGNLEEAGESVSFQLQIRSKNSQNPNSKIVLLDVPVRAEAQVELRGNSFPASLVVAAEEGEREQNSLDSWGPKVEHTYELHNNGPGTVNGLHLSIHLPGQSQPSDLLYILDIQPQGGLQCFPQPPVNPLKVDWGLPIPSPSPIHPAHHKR
Sequence of Integrin alpha-IIb/beta-3 (P08514 891-1039 limits assumed): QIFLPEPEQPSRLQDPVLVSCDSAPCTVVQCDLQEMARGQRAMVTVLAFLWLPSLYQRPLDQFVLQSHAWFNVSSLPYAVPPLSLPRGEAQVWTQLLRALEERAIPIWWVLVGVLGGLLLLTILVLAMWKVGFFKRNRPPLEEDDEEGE

Sequence of Integrin alpha-V/beta-3 (P05106 27-788 limits assumed): as the sequence (P05106 27-788 limits assumed) above
Sequence of Integrin alpha-V/beta-3 (P06756 31-889 limits assumed): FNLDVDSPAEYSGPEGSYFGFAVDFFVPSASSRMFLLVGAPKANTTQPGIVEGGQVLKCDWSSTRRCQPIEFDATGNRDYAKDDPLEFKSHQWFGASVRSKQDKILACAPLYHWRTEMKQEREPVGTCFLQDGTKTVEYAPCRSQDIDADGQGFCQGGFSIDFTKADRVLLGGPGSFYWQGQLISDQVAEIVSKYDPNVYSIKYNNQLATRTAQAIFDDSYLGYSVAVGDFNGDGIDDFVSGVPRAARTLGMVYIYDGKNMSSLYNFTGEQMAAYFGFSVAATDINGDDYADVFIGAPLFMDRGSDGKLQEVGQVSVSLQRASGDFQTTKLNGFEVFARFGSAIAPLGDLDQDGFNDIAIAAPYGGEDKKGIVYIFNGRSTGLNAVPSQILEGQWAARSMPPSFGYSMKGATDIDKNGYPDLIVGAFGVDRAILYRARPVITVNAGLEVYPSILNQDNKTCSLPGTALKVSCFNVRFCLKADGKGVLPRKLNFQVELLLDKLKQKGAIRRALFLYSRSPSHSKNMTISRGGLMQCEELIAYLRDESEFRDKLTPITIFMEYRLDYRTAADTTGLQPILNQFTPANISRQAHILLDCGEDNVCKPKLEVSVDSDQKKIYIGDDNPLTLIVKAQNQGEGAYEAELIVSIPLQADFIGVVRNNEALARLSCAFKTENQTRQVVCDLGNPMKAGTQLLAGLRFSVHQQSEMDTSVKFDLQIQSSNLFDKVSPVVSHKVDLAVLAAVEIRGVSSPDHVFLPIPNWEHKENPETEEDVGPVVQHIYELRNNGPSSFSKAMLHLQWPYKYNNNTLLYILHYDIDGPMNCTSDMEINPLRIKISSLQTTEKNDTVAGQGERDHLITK
Sequence of Integrin alpha-V/beta-3 (P06756 891-1048 limits assumed): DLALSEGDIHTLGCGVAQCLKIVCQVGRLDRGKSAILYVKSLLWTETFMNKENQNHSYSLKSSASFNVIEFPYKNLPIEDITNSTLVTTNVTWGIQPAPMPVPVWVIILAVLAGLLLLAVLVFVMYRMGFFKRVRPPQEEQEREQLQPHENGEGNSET

Row | Ki (Integrin alpha-V/beta-3) | Ki [1] | Structure (SMILES)
1 | 56000 nM | – | N=C(N)c1ccc(NC(=O)c2ccc3c(c2)CN(CCc2ccccc2)C(=O)C(CC(=O)O)N3)cc1 (stereo not given)
2 | 10 nM | 42000 nM | CC(=O)C[C@@H]1NC(=O)[C@@H](Cc2ccccc2)NC(=O)[C@H](C(C)C)NC(=O)[C@H](CCCN=C(N)N)NC(=O)CNC1=O
3 | 510 nM | 4500 nM | N=C(N)c1cccc(NC(=O)c2ccc3c(c2)CN(CCc2ccccc2)C(=O)C(CC(=O)O)N3)c1 (stereo not given)
4 | 50 nM | – | CN(C(=O)c1ccccc1)[C@@H](CCCNC(=N)N)C(=O)NCC1=CC(CC(=O)O)C(=O)N(c2ccccc2)CC1 (stereo not given in full)
5 | 15 nM | 52000 nM | CN1Cc2cc(C(=O)NCc3nc4ccccc4[nH]3)ccc2N[C@@H](CC(=O)O)C1=O
6 | 1100 nM | > 50000 nM | CN1Cc2cc(C(=O)NCCc3nc4ccccc4[nH]3)ccc2NC(CC(=O)O)C1=O (stereo not given)
7 | 1150 nM | > 50000 nM | CN1Cc2cc(C(=O)Nc3nc4ccccc4[nH]3)ccc2NC(CC(=O)O)C1=O (stereo not given)
8 | 1000 nM | 8 nM | CN1Cc2cc(C(=O)N3CCN(c4ccncc4)CC3)ccc2NC(CC(=O)O)C1=O (stereo not given)
9 | 24 nM | 30000 nM | CN1Cc2cc(C(=O)NCc3nc4ccccc4[nH]3)ccc2NC(CC(=O)O)C1=O (stereo not given)
10 | 10 nM | 75000 nM | N/C1=N/CCC[C@H](N)C(=O)NCC(=O)N[C@@H](CC(=O)O)C(=O)N[C@@H](CO)C(=O)N[C@@H](Cc2ccccc2)C(=O)NCC(=O)N1 (H-RGDSFG; lactam 1-C)
11 | 3.5 nM | – | CN1C(=O)c2ccccc2SSc2ccccc2NC(=O)[C@H](CC(=O)O)NC(=O)CNC(=O)[C@@H]1CCCN=C(N)N [SKF-107260]

Row | Structure (SMILES) | Ki (Integrin alpha-V/beta-3) | Ki [1]
12 | CN1Cc2cc(C(=O)N3CCN(c4ccccc4)CC3)ccc2NC(CC(=O)O)C1=O (stereo not given) | – | > 100000 nM
